Measurements as given in ChEMBL document CHEMBL3352369, “Design, synthesis and biological evaluation of novel 1-hydroxyl-3-aminoalkoxy xanthone derivatives as potent anticancer agents” (Eur J Med Chem, 2014).
pIC50: −log10 of the molar value. Calls of active or inactive are those of the source. The calls are words filed in the database; no cut-off is given here.

Tests used:
Type in all cases: functional, cell-based
[1] = Antiproliferative activity against human Bel7402 cells assessed as inhibition of cell viability after 48 hrs by MTT assay; details: Bel-7402, 48 h
Method in brief: (§1)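 A549, BEL-7402 and CNE lines from SIBS (Shanghai), grown as monolayer in RPMI 1640 with 10% FBS. 5000 cells/well in 96-well plates, graded concentrations for 48 h. MTT incubation 4 h at 37 C, DMSO solubilisation, A490 read. IC50 derived from survival relative to untreated control; 5-fluorouracil reference.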

A549 = assay: Antiproliferative activity against human A549 cells assessed as inhibition of cell viability after 48 hrs by MTT assay; details: A549, 48 h; method in brief: as §1
MGC-803 [2] = assay: Antiproliferative activity against human MGC803 cells assessed as inhibition of cell viability after 48 hrs by MTT assay; details: MGC-803, 48 h
Method in brief: (§2)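 MGC-803 cells from SIBS (Shanghai), monolayer in RPMI 1640 with 10% FBS. 5000 cells/well in 96-well plates, exposed to compound for 24, 48 or 72 h. MTT added for a further 4 h at 37 C, formazan dissolved in DMSO, absorbance read at 490 nm. Survival rate = sample/control absorbance × 100%. n = 5, three independent experiments, two-tailed t-test.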

CNE = assay: Antiproliferative activity against human CNE cells assessed as inhibition of cell viability after 48 hrs by MTT assay; method in brief: as §1
MGC-803 [3] = assay: Induction of apoptosis in human MGC803 cells assessed as koss of Ca2+ homeostasis after 24 hrs by fluorescence microscopy
MGC-803 [4] = assay: Induction of apoptosis in human MGC803 cells assessed as nuclear condensation after 24 hrs
MGC-803 [5] = assay: Anticancer activity against human MGC803 cells assessed as cell shrinkage and deformation at 100 uM after 72 hrs by inverted phase contrast microscopy assay
MGC-803 [6] = assay: Anticancer activity against human MGC803 cells assessed as inhibition of cell viability at 0.01 to 100 uM by MTT assay; details: TDE = time-dependent effect; method in brief: as §2
MGC-803 [7] = assay: Antiproliferative activity against human MGC803 cells assessed as inhibition of cell viability after 72 hrs by MTT assay; details: MGC-803, 72 h; method in brief: as §2
MGC-803 [8] = assay: Induction of apoptosis in human MGC803 cells assessed as change in mitochondrial membrane potential by Rhodamine 123 assay
Method in brief: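 Mitochondrial membrane potential measured with the cationic dye rhodamine 123 in treated MGC-803 cells at 10, 50 and 100 μM. Cellular fluorescence intensity normalised to baseline values of untreated control as a semiquantitative index.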

MGC-803 [9] = assay: Anticancer activity against human MGC803 cells assessed as inhibition of cell viability after 24 to 72 hrs by MTT assay; method in brief: as §2
MGC-803 [10] = assay: Anticancer activity against human MGC803 cells assessed as colony formation at > 1 uM after 24 hrs
Method in brief: (§3)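 Clonogenic assay: MGC-803 seeded at 200 cells/well in 6-well plates and treated for 24 h. Then kept 10 d at 37 C in humidified CO2. Colonies of >50 cells counted; survival expressed as percent of untreated control (100%). n = 3, three independent experiments.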

MGC-803 [11] = assay: Anticancer activity against human MGC803 cells assessed as colony formation after 24 hrs; method in brief: as §3
MGC-803 [12] = assay: Antiproliferative activity against human MGC803 cells assessed as inhibition of cell viability after 24 hrs by MTT assay; details: MGC-803, 24 h; method in brief: as §2

SMILES | pIC50 [1] | pIC50 (A549) | pIC50 (MGC-803 [2]) | pIC50 (CNE) | also measured
O=c1c2ccccc2oc2cc(OCCN3CCCC3)cc(O)c12 | 4.84 | 4.89 | 5.25 | 4.95 | –
CCN(CC)CCCCOc1cc(O)c2c(=O)c3ccccc3oc2c1 | 4.70 | 5.12 | 5.45 | 5.44 | Activity (MGC-803 [3]): Dose-dependent effect; inhibition (MGC-803 [4]): Dose-dependent effect; inhibition (MGC-803 [5]): Active; inhibition (MGC-803 [6]): tde; pIC50 (MGC-803 [7]): 5.74; Activity (MGC-803 [8]): Dose-dependent effect; inhibition (MGC-803 [9]): Dose-dependent effect; inhibition (MGC-803 [10]): Active; inhibition (MGC-803 [11]): Dose-dependent effect; pIC50 (MGC-803 [12]): 4.92
C[N+]1(CCOc2cc(O)c3c(=O)c4ccccc4oc3c2)CCCC1 | < 4.00 | < 4.00 | 4.08 | 4.18 | –
O=c1c2ccccc2oc2cc(OCCCCCN3CCCC3)cc(O)c12 | 4.74 | 5.22 | 5.42 | 4.92 | –
O=c1c2ccccc2oc2cc(OCCBr)cc(O)c12 | < 4.00 | < 4.00 | 4.67 | < 4.00 | –
C[N+]1(CCCCOc2cc(O)c3c(=O)c4ccccc4oc3c2)CCCC1 | < 4.00 | 4.71 | 5.09 | < 4.00 | –
C[N+]1(CCCOc2cc(O)c3c(=O)c4ccccc4oc3c2)CCCC1 | < 4.00 | < 4.00 | 5.02 | < 4.00 | –
O=c1c2ccccc2oc2cc(OCCCBr)cc(O)c12 | < 4.00 | < 4.00 | 4.54 | < 4.00 | –
O=c1c2ccccc2oc2cc(OCCCCCCBr)cc(O)c12 | < 4.00 | < 4.00 | < 4.00 | < 4.00 | –
O=c1c2ccccc2oc2cc(OCCCN3CCCC3)cc(O)c12 | 4.89 | 4.93 | 5.18 | 5.20 | –
O=c1[nH]cc(F)c(=O)[nH]1 [FLUOROURACIL] | 4.70 | 5.12 | 5.11 | 4.82 | –
O=c1c2ccccc2oc2cc(OCCCCN3CCOCC3)cc(O)c12 | < 4.00 | < 4.00 | < 4.00 | < 4.00 | –
C[N+]1(CCCCOc2cc(O)c3c(=O)c4ccccc4oc3c2)CCOCC1 | < 4.00 | < 4.00 | 4.75 | 4.03 | –
O=c1c2ccccc2oc2cc(OCCCCCBr)cc(O)c12 | 4.11 | < 4.00 | 4.61 | < 4.00 | –
CC[N+](C)(CC)CCCCOc1cc(O)c2c(=O)c3ccccc3oc2c1 | < 4.00 | 4.89 | 5.34 | < 4.00 | –
O=c1c2ccccc2oc2cc(OCCCCBr)cc(O)c12 | 4.17 | < 4.00 | 4.64 | 4.07 | –
O=c1c2ccccc2oc2cc(OCCCCCCN3CCCC3)cc(O)c12 | 4.75 | 5.05 | 5.27 | 5.91 | –
C[N+]1(CCCCCCOc2cc(O)c3c(=O)c4ccccc4oc3c2)CCCC1 | 4.62 | 5.00 | 4.83 | 5.32 | –
C[N+](C)(C)CCCCOc1cc(O)c2c(=O)c3ccccc3oc2c1 | < 4.00 | 4.08 | 4.42 | 4.41 | –
O=c1c2ccccc2oc2cc(OCCCCN3CCCC3)cc(O)c12 | 4.68 | 4.73 | 5.35 | 5.22 | –
O=c1c2ccccc2oc2cc(OCCCCN3CCCCC3)cc(O)c12 | 4.26 | 4.05 | 4.55 | 4.79 | –
C[N+]1(CCCCCOc2cc(O)c3c(=O)c4ccccc4oc3c2)CCCC1 | < 4.00 | 4.97 | 4.90 | 5.41 | –
C[N+]1(CCCCOc2cc(O)c3c(=O)c4ccccc4oc3c2)CCCCC1 | < 4.00 | 4.72 | 5.29 | 4.58 | –
CN(C)CCCCOc1cc(O)c2c(=O)c3ccccc3oc2c1 | 4.69 | 5.05 | 5.22 | 5.42 | –
